Bioassay records as filed in PubChem.
Shown are actives, neighbours in structure and some others; about 2.3% of the full set was active somewhere.
Tn6 DDE FP: disrupts Tn6 cyclic peptide binding to fibrin D-Dimer-E complex. hit rate 0.21% among 370,000. Fibrin DD(E) TRITC-Tn6 fluorescence polarization displacement. P02675. AID 720509. inhibition, % at 8.3 µM;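 active means inhibition above a per-campaign cutoff: mean of compounds within control limits plus 3 SD, cut at about 15% in these data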;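 further: 0% = median of all compound wells on the plate and 100% = blocking peptide control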
PLC-beta3 inh: blocks human PLC-beta3 enzyme activity. Q01970. Purified PLC-beta3, fluorogenic substrate, fluorescence. inhibition, % at 12.2 µM. hit rate 0.18% among 370,000. AID 720704; in the data active means inhibition above about 11%;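 further: 0% = median of compound wells on plate and 100% = full blocker control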
DDE Tn7 FP inh: inhibitors of Tn7 peptide binding to human fibrin DD(E) | FP displacement of FITC-Tn7 peptide from fibrin DD(E); 0% = median of compound wells per plate | hit rate 0.13% among 370,000 | inhibition, % at 8.3 µM | P02675;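 active means inhibition above the mean of compounds falling within the control limits plus 3 SD of them, cut at about 14% in these data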;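 further: 0% = plate median of compound wells and 100% = 10 µM Aha-Tn7 peptide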
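system = human fibrin DD(E) protein | quantity = DD(E) 2 µM final | medium = Tris/NaCl/CaCl2 buffer, pH 7.8 | also added = labelled Tn7 tracer, 0.1 µM | compound dosing = single point at 8.3 µM | timing = compound with protein 10 min, then 3 h after probe, room temperature | signal = FP measurement | benchmarks = Aha-Tn7 high control | repeats = one replicate per compound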
PLCg1 inh: PLC-gamma1 (human) inhibition, primary screen; inhibition, % at 12.2 µM; purified PLC-gamma1, fluorogenic substrate, fluorescence; hit rate 0.84% among 370,000; in the data active means inhibition above about 9.5%
ADAM17 inh: ADAM17 inhibition, QFRET primary screen. inhibition, % at 6.95 µM. recombinant ADAM17, EDANS/DABCYL FRET peptide cleavage. hit rate 0.83% among 370,000. P78536;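 active means inhibition above the mean of compounds lying between control limits plus 3 SD, set per campaign, cut at about 8.5% in these data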;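 further: 0% = DMSO-only wells as the low control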
ADAM10 inh: inhibitors of human ADAM10; O14672; recombinant ADAM10, EDANS/DABCYL FRET peptide cleavage, 3 h; inhibition, % at 7 µM; hit rate 0.62% among 370,000;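 active means inhibition above a per-campaign cutoff equal to the mean of compounds falling between control-based bounds plus 3 SD, cut at about 20% in these data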;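 further: 0% = DMSO wells while the 100% control is not disclosed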
ADAM10 confirm: human ADAM10 inhibition, confirmation | shares compounds with ADAM10 inh | ADAM10 QFRET peptide cleavage, EDANS fluorescence | inhibition, % at 6.95 µM | hit rate 1% among 2,100;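 active means inhibition above about 20% chosen separately for each screening run, limit read from the data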;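 further: 0% = DMSO wells and 100% = marimastat wells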
ADAM17 counter: inhibits human ADAM17 in ADAM10 exosite counter-screen. shares compounds with ADAM10 inh. ADAM17 QFRET peptide cleavage, EDANS fluorescence. inhibition, % at 6.95 µM. hit rate 0.5% among 2,100. AID 743214;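 active means mean triplicate inhibition above the solvent-only control wells' mean plus 3 SD, cut at about 12% in these data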;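 further: 0% = DMSO wells and 100% = marimastat wells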
* marks the source's active call; other numbers are inactive results; x = no result given.

SMILES	Tn6 DDE FP	PLC-beta3 inh	DDE Tn7 FP inh	PLCg1 inh	ADAM17 inh	ADAM10 inh	ADAM10 confirm	ADAM17 counter
Cc1ccccc1CN1CCCCC(NC(=O)c2ccc(N(C)C)cc2)C1=O (centres undefined)	0.3	1.3	3.7	1.1	-1.9	-0.4	x	x
CCn1c(COc2ccccc2C)nnc1SCC(=O)N1CCC(C)CC1	3.2	1.7	-2.6	-4.7	-2.5	4.4	x	x
N#Cc1cccc(-c2csc(C(O)(c3ccccc3)C(F)(F)F)n2)c1 (centres undefined)	-3.6	1.5	-2.6	4.6	8.1	20.4*	4.4	1.4
CC1CCN(CCCNC(=O)CN2CCN(Cc3ccc(Cl)cc3)C2=O)CC1	6.6	-0.3	5.3	-1.4	-1.5	48.6*	2.9	1.1
Cc1cc(C(=O)OC(C(=O)Nc2ccc(C)c(Cl)c2)c2ccccc2)c(C)o1 (centres undefined)	-4.3	-0.6	7.5	0.1	7.4	22.3*	5.0	3.3
CCCCc1ccc(C2C3=C(CC(C)(C)CC3=O)NC3=C2C(=O)c2ccccc23)cc1 (centres undefined)	-6.7	0.8	4.2	0.3	-3.3	-5.6	x	x
O=C1CC(c2ccccc2Oc2cccc(Cl)c2)C(n2cncn2)C(=O)C1C1NCCc2ccccc21 (centres undefined)	4.5	-11.6	7.7	-5.5	0.4	23.3*	-0.5	-0.6
CCn1c(SCC(=O)c2ccc(-c3ccccc3)cc2)nnc1-c1ccc(C(C)(C)C)cc1	-4.0	0.6	-2.2	0.6	2.4	-8.3	x	x
O=C1CCC[C@H]2C[C@H](NCc3ccc(Cl)cc3)CC[C@]23CCCN13	-1.2	2.4	-3.2	0.4	-2.3	-13.0	x	x
N#Cc1c(-c2ccccc2)c(-c2ccccc2)n(Cc2ccco2)c1NC(=O)c1cccs1	12.2	-53.6	-8.2	-25.1	6.7	19.8*	21.0*	6.9
O=C(NC(NC(=S)Nc1ccc(Cl)c(Cl)c1)C(Cl)(Cl)Cl)c1ccco1 (centres undefined)	-2.1	5.6	-0.5	2.5	8.6	28.6*	3.7	1.9
CCOc1ccc(S(=O)(=O)n2cnc3ccccc32)cc1	0.9	-2.7	-3.9	-1.7	-1.0	64.0*	2.8	0.2
Cc1ccc(S(=O)(=O)Nc2ccc(N=Nc3ccc(O)cc3)cc2)cc1	-2.9	1.4	5.5	6.7	2.1	22.1*	1.9	-0.2
Cc1ccc(Cl)cc1NC(=S)NCCCSC1CCCCC1	-6.9	-6.0	0.1	0.6	2.4	21.5*	2.2	0.8
CCN(CC)c1ccc(NC(=O)COc2ccccc2C)cc1S(=O)(=O)Nc1ccccc1OC	-3.0	-0.3	-13.7	1.5	7.9	20.6*	10.8	3.3
Cc1ccc(NC(=O)C(C)c2ccc([N+](=O)[O-])cc2)cc1Cl (centres undefined)	4.0	1.8	7.1	2.8	6.5	23.6*	4.9	0.8
COC(=O)[C@]12C=CCN1[C@H](c1ccc(OC)c(OC)c1)c1c(c3ccccc3n1S(=O)(=O)c1ccc(C)cc1)C2	-1.6	-93.8	-4.2	-72.6	-8.1	-24.2	x	x
O=C(NCC1COc2ccccc2O1)c1ccc(NC(=O)c2c(Cl)cccc2Cl)cc1 (centres undefined)	-0.5	-0.7	1.8	-0.1	5.8	11.6	x	x
OC(c1ccccc1)(c1nc(-c2ccc(Cl)cc2)cs1)C(F)(F)F (centres undefined)	-3.4	-2.7	-1.8	0.4	8.5	22.7*	11.2	3.4
COc1ccc(NC(=O)c2cc(-c3cc(C)cc(F)c3)n[nH]2)cc1OC	0.3	-2.6	7.5	2.4	8.5	26.3*	0.2	0.3
CC(=O)c1ccc(NC(=O)COC(=O)c2ccccc2N=Nc2ccc(N(C)C)cc2)cc1	-3.9	3.9	3.1	0.0	7.8	21.6*	1.4	1.3
C=CCN1[C@H](C#N)[C@@H](c2ccccc2)[C@H]1CO	1.9	-1.6	0.8	-2.0	-2.9	-4.7	x	x
COc1c(C)cc(C(=O)C2CCCN(C(=O)c3cc(C)n(C)n3)C2)cc1C (centres undefined)	6.1	-10.9	-1.4	-2.0	-7.2	4.5	x	x
O=C(NCc1ccc2c(c1)OCO2)c1ccc(CSCc2ccccc2Cl)o1	5.6	-2.4	-0.4	-1.4	6.7	23.2*	8.0	3.6
CCc1ccccc1Nc1ccc(C(=O)O)cc1N	7.8	-62.5	-2.9	-55.2	-10.9	-35.0	x	x
SMILES	Tn6 DDE FP	PLC-beta3 inh	DDE Tn7 FP inh	PLCg1 inh	ADAM17 inh	ADAM10 inh	ADAM10 confirm	ADAM17 counter
O=C(NC(=S)Nc1ccc(F)cc1)c1ccc2c(c1)OCCO2	-3.9	0.7	7.0	-1.0	-4.9	-2.5	x	x
CCc1c(C#N)c(SCCC(=O)Nc2cccc(OC)c2)nc2c1C(=O)CC(C)(C)C2	-3.2	1.6	-6.0	3.1	6.8	21.9*	7.5	1.3
Cc1nc2ccc(S(=O)(=O)NCC(=O)NCc3ccccc3C)cc2s1	3.6	-0.4	12.8	-1.0	0.2	-0.2	x	x
CC(C)CNS(=O)(=O)/C=C/c1ccc(F)cc1CNC(=O)OC(C)(C)C	2.0	3.6	7.4	2.1	0.0	1.7	x	x
CSc1nc2c(=O)[nH]cnc2s1	9.0	-1.1	1.8	-3.0	-3.1	-0.9	x	x
O=C(COc1ccc(Cl)cc1Cl)OCC(=O)N1CCCc2ccccc21	-7.2	0.1	-10.8	4.6	7.6	20.6*	3.8	0.3
Cc1ccccc1CN1CCCCC(NC(=O)C2CCC2)C1=O (centres undefined)	6.4	4.3	5.4	6.8	3.0	1.2	x	x
CS(=O)(=O)N[C@@H]1C[C@@H]2O[C@H](CO)CC[C@@H]2O[C@@H]1CCc1ccc(-c2ccccc2F)cc1	-3.5	3.0	-3.8	2.5	1.3	6.3	x	x
CC(Oc1ccc(Br)cc1)C(=O)Nc1cc(Cl)ccc1N1CCN(C)CC1 (centres undefined)	4.5	-0.1	-13.3	6.4	5.0	20.1*	1.2	0.0
Cc1nnc(C)n1N=Cc1ccc(O)cc1O	-6.4	-13.7	-2.3	-9.5	-7.0	-22.5	x	x
COc1cc(CNCCc2ccc(S(N)(=O)=O)cc2)ccc1OCc1ccc(Cl)cc1	10.4	4.3	-1.0	4.9	-2.2	1.6	x	x
CC(=NNC(=S)Nc1ccccc1)c1ccccn1	-9.9	5.7	2.6	5.9	13.4*	26.0*	47.5*	42.6*
